Test: Toxicity liver stage against HepG2, at 10uM
Assay type: cell-based
Parameters: test concentration 10 uM, cell line HepG2-A16-CD81EGFP
Conditions: human, HepG2-A16-CD81EGFP cells; read-out: INHIBITION
Procedure, shortened: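 Uninfected HepG2-A16-CD81EGFP cells, 3 × 10^3 per well, 1536-well, plated on prespotted compound at 10 μM final, parasite-free screening media added to match infected plates; puromycin 10 μM positive, DMSO 0.5% negative; run in parallel with 48 h PbLuc assay at 37 °C, 5% CO2; viability by CellTiter-Glo luminescence, normalized to controls.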

| Compound | cytotoxicity at 10 µM [%] |
| --- | --- |
| CC(=O)Cn1ncc(N2CCOCC2)cc1=O | 7.26 |
| COCc1cccc(NC(=O)NCCCN(C)S(C)(=O)=O)c1 | -0.561 |
| CN(C)c1cc(C(=O)NCC2(c3ccc(F)cc3)CC2)ccn1 | 8.59 |
| CC(=O)N1CCC(N2CC[C@H](c3nc4cc(F)ccc4o3)C2)CC1 | 2.23 |
| CC(C)C[C@@H]1N[C@H](C(=O)NC(C)C)Cc2c[nH]c3cccc1c23 | 7.37 |
| O=C(NC[C@H]1OC[C@@H](NCc2ccccc2F)[C@@H]1O)c1ccc(F)cc1 | -1.26 |
| COC(=O)N1CCC(CNC(=O)C2CC2)CC1 | -2.82 |
| CN(CC(=O)NCC(F)(F)F)C(=O)c1ccc(=O)[nH]c1 | -4.39 |
| COc1cc(N2CCc3ncnc(-c4ccoc4)c3CC2)ncn1 | 14.9 |
| Cc1oncc1C(=O)N1CC[C@H]2CO[C@H](CN3CCCC3)[C@H]2C1 | 10.8 |
| COCCNC(=O)[C@H]1CC[C@@H]2[C@@H](CCN2S(C)(=O)=O)O1 | -8.87 |
| CCn1ncc2c1C(COC)CN(S(=O)(=O)C1CC1)C2 (stereo not given) | 11.1 |
| Cc1cnc(N2CCC3(CCCN(c4ncc(F)cn4)C3)C2)nc1 (stereo not given) | -124 |
| Cc1nc(CN2C(=O)COC3(CCN(C(N)=O)CC3)C2C)cs1 (stereo not given) | -130 |
| COCCC(=O)N1CCC2(CCN(Cc3ccc(OC)c(F)c3)C2)C1 (stereo not given) | 9.75 |
| Cc1nc(N2CCCC2)nc2c1CCN(C(=O)CC1CCCC1)CC2 | 0.457 |
| O=C(CSC1CCc2ccccc2NC1=O)Nc1ccc(CCO)cc1 (stereo not given) | -3.77 |
| CS(=O)(=O)CC(=O)N1C[C@@H]2COC[C@]2(c2nnc(C3CC3)o2)C1 | -13.1 |
| Cc1nn(C)cc1-c1cc(C(F)(F)F)nn1CCC#N | 3.65 |
| CCCn1cc(Cl)c(C(=O)N2C[C@@H](O)[C@H](Oc3ccccc3)C2)n1 | 5.31 |
| Cn1cc(CN(Cc2ccccn2)Cc2ccccc2Cl)cn1 | -2.48 |
| Cc1c[nH]c(C2COCCN2C(=O)c2ccc(=O)[nH]n2)n1 (stereo not given) | -8.77 |

| Compound | cytotoxicity at 10 µM [%] |
| --- | --- |
| Cc1ccccc1CC(=O)N(C)CC1(O)CCCN(c2ccccn2)C1 (stereo not given) | -18.3 |
| Cc1csc(C(=O)N2CCC3(CC(N(C)c4ccncn4)C3)C2)c1 (stereo not given) | -11.2 |
| NC(=O)Nc1cc(F)ccc1SCC(F)F | 0.0687 |
| NC(=O)c1cnc(NCC(=O)NCc2ccco2)c(Cl)c1 | 3.97 |
| O=C(COCCOc1ccccc1)NC1CCN(c2ccccn2)CC1 | -4.56 |
| COCCN1CCN(CC2(O)CCCCC2)CC1 | 7.04 |
| OC(CNCc1nnc2ccccn12)c1ccc2c(c1)OCO2 (stereo not given) | 5.79 |
| COc1ccc(OCCNC(=O)CN(C)Cc2nnc(C)n2C)cc1 | -10.3 |
| N#Cc1ccc(Cl)cc1NCC1CCOC1 (stereo not given) | 3.09 |
| CC(C)c1nn(C)c(N(C)C)c1CNCc1ccnc(N(C)C)c1 | 1.36 |
| Cc1cc(C)n(C2CCCN(C(=O)CN(C)C3CC3)C2)n1 (stereo not given) | -1.91 |
| Cc1nn(C)c(Cl)c1S(=O)(=O)N(CC(N)=O)CC(C)C | 8.18 |
| CCOc1ccc(Cl)cc1CCNC(=O)c1ccc(=O)n(C)c1 | 3.31 |
| Cc1cc(C2CCCN(Cc3noc(Cc4ccccc4)n3)C2)n[nH]1 (stereo not given) | 3.65 |
| CCc1n[nH]c(C2CN(CC(=O)N(C)Cc3ccco3)CCO2)n1 (stereo not given) | 1.07 |
| CC1(C)CN(C(=O)c2occc2COc2cccc(C#N)c2)CCO1 | 8.18 |
| Cc1cccc(N2CCN(CCC(=O)NCc3nnc[nH]3)CC2)c1 | -6.26 |
| CC(C)c1nsc(N2CCOC3(CCCC3)C2)n1 | 0.243 |
| N#CCCNC(=O)CSc1ccc(F)cc1F | 3.94 |
| O=C(CCc1ccc2c(c1)OCO2)Nc1cccnc1-n1cncn1 | 4.98 |
| COc1ccc(OC(F)F)c(NCC(=O)NCC(=O)N2CCCC2)c1 | -0.77 |
| O=C(NCc1ccccc1CN1CCOCC1)Nc1nncs1 | 14.3 |

| Compound | cytotoxicity at 10 µM [%] |
| --- | --- |
| CCc1nc(CCNC(=O)Nc2cc(C(N)=O)ccc2OC)cs1 | 1.43 |
| Cc1cccc(C2(CNC(C)c3nnc(C)o3)CCCC2)c1 (stereo not given) | 6.73 |
| COc1cc(F)ccc1N(C)Cc1ccccn1 | -1.84 |
| O=C(NCCC1CCN(CC(F)(F)F)CC1)C1CCCOC1 (stereo not given) | 1.51 |
| CC(CCNC(=O)NCCNc1cnccn1)c1ccccc1 (stereo not given) | -4.08 |
| CN1CCC(NC(=O)Nc2ccc(F)c(Br)c2)C1=O (stereo not given) | -137 |
| CCc1nc(CC(=O)NC(C#N)CC)cs1 (stereo not given) | 10.3 |
| COc1ccc(-c2noc(C3CCS(=O)(=O)C3)n2)cc1OC (stereo not given) | 5.4 |
| CC(NCCCC#N)c1ccc(-c2ccncc2)cc1 (stereo not given) | -1.93 |
| Cc1nc(C2CCCN2CCCn2c(=O)oc3ccccc32)no1 (stereo not given) | 6.91 |
| C1CN(c2nc(C3CC3)no2)CCN(C2CCOCC2)C1 | 0.442 |
| CCN(C(=O)CCc1ccc2[nH]ccc2c1)C1CC(=O)NC1=O (stereo not given) | -8.96 |
| Cc1nc(CN2CC(CO)Oc3ccccc32)sc1C (stereo not given) | 0.918 |
| Cc1cnn(CC2CCCN2CC(=O)N(C)Cc2ccc(C)o2)c1 (stereo not given) | -7.19 |
| CCN1CCN(S(=O)(=O)c2ncn(C)c2Cl)CC1 | 20.9 |
| COc1ccc(NC(C)C(=O)N2CCN(Cc3ccccc3)CC2)cn1 (stereo not given) | 1.26 |
| O=C(C1CCC1)N1CCC2(CC1)OCCO2 | 4.93 |
| O=C(c1ccnnc1)N1CCN2C[C@H](Oc3cccnc3)C[C@H]2C1 | 1.43 |
| CN(Cc1cc2n(n1)CCN(C(=O)c1cccnc1)C2)Cc1nccs1 | 1.2 |
| COc1cccc(OCCCc2cncc(C(N)=O)c2)c1 | -124 |
| CCc1ccc(C(=O)N2CC[C@](C)(O)C(C)(C)C2)[nH]1 | 2.43 |
| Cc1ccc2nc(C(=O)N3C[C@@H](C(=O)O)[C@H](c4cccnc4)C3)cn2c1 | 2.98 |

| Compound | cytotoxicity at 10 µM [%] |
| --- | --- |
| Cc1nc2c(c(N3C[C@@H](C)[C@@](C)(O)C3)n1)CCC2 | 9.74 |
| CNc1nc(C(=O)N2CCCN(c3ccnc(C)c3)CC2)cs1 | 6.37 |
| CC(=O)N1CCc2c(nc(N(C)C)nc2N(C)CCC2CCCCO2)C1 (stereo not given) | -7.97 |
| O=C(N[C@@H]1CCNC[C@H]1O)c1ccc(O)c(Cl)c1 | -5.46 |
| Cn1cccc1C(=O)N1CCC(c2nnc(Cn3ccnc3)n2C)CC1 | -114 |
| CCC(NS(=O)(=O)c1ccc(C(=O)NC2CC2)cc1)c1cnn(C)c1 (stereo not given) | 7.64 |
| CCCc1cc(C(=O)N2CCC3(CCCNC3=O)C2)cs1 (stereo not given) | -142 |
| CC(=O)c1c(C)nn(CC(=O)N2Cc3cnc(C(C)(C)C)nc3C2)c1C | -0.539 |
| CCNc1ncc(C(=O)NCc2csc(-c3cnccn3)n2)cn1 | 0.185 |
| O=c1[nH]cnc2c1CCN(S(=O)(=O)c1ccc(OC(F)(F)F)cc1)C2 | 1.61 |
| CN(Cc1nccn1C)CC1CCOc2ccccc2C1 (stereo not given) | -2.77 |
| CCCc1nnc(N2CCC3(CC2)CC(=O)NC(=O)C3)o1 | 3.06 |
| O=C(O)Cc1cccc(-n2ccnc2-c2ccc(F)c(Cl)c2)c1 | 2.17 |
| CCN(CCn1cccn1)Cc1nc(-c2cccs2)oc1C | -0.179 |
| Cc1cc(F)ccc1CN1CCC(O)(CN2CCCCC2)C1 (stereo not given) | 14.8 |
| O=C(O)c1c[nH]c2cc(NS(=O)(=O)c3cccc(F)c3F)ccc12 | 5.08 |
| COc1ccc(C)cc1CN1CCOC(Cn2nc(C)nc2C)C1 (stereo not given) | -2.47 |
| CC(Cc1ccco1)NC(=O)Nc1cccnc1 (stereo not given) | -6.78 |
| CN(C(=O)NCc1ccsc1)C1CCN(c2ccccc2)C1=O (stereo not given) | -5.63 |
| Cc1cc(C(=O)NCc2ccnc(OCC(F)(F)F)c2)no1 | -7.98 |
| CCOC1CCN(C(=O)NCCc2ccn(-c3ccccc3)n2)CC1 | -0.088 |
| COc1ncccc1CNCc1c(C)nn(C)c1N1CCOCC1 | -11.1 |

| Compound | cytotoxicity at 10 µM [%] |
| --- | --- |
| CCc1nnsc1C(=O)N1CCCN(Cc2ccccc2)CC1 | 7.57 |
| N#Cc1ccc(CC(=O)N2CCCC(n3cccn3)C2)cc1 (stereo not given) | -1.95 |
| COc1ccc(C(=O)N(C)Cc2cc(C)on2)c(F)c1 | -5.2 |
| CCN1CCN(C(=O)C(C)N2CCN(Cc3nccn3C)CC2)CC1 (stereo not given) | -6.34 |
| CCn1ccnc1CN1CCN(CC(O)Cn2cccn2)CC1 (stereo not given) | -5.97 |
| Cn1cc([C@@H]2CN(S(C)(=O)=O)C[C@H]2N)c2ccncc21 | 2.61 |
| Fc1ccc(F)c(CN2CCC(c3n[nH]c4ncccc34)CC2)c1 | -25.4 |
| Cn1ccnc1CN1CCN2C[C@H](Oc3cncnc3)C[C@H]2C1 | 8.71 |
| Cc1ccc(N2C[C@H]3CCC[C@@H](CN(C)C)[C@H]3C2)nn1 | 8.82 |
| CC1c2ncc(CN3CCN(C)CC3)n2CCN1CC1CC1 (stereo not given) | -20.3 |
| CN1C[C@@H]2CN(C(=O)NCc3cccc(F)c3)CCC[C@]2(C(=O)O)C1 | 1.14 |
| O=C(O)[C@]12CCCN(Cc3ccsc3)C[C@H]1CN(c1ncccn1)C2 | -144 |
| CN(C)CCOCC1CN(C(=O)c2ccsc2)Cc2ccnn2C1 (stereo not given) | -0.0653 |
| COCCN1C[C@@H](C)[C@@]2(COCCN(C(=O)c3cccc(C)n3)C2)C1 | 7.13 |
| Cc1cnc(C(=O)N2CCCn3c(nc(CN(C)C)cc3=O)C2)cn1 | -5.93 |
| Cc1noc(C)c1CN1C[C@H](OCc2ccncc2)[C@H]2OCCC[C@H]21 | 9.98 |
| Cc1ccsc1C(=O)N1CCCn2c(nc(CN(C)C)cc2=O)C1 | -0.385 |
| O=C(N1CCCO1)[C@@]12CCO[C@@H]1CCN(Cc1ccccc1)C2 | -13.6 |
| CC(C)C(=O)N1CCN(Cc2cnn(C)c2)CC2(CC(=O)N(C)C2)C1 (stereo not given) | 3.42 |
| c1cnc(N2CCC3(CCN(CC4CCOC4)CC3)C2)nc1 (stereo not given) | -5.56 |
| Cc1nc(CN2C(=O)COC3(CCN(CC4CC4)CC3)C2C)cs1 (stereo not given) | -131 |
| Cc1nc(N2CCCC2)nc2c1CN(C(C)C)CC2 | -6.85 |
